Data: ChEMBL document CHEMBL2169806, “Design, synthesis, and pharmacological evaluation of N-acylhydrazones and novel conformationally constrained compounds as selective and potent orally active phosphodiesterase-4 inhibitors” (J Med Chem, 2012)

Assays:
[1] = species on record: Bos taurus; experiment: Inhibition of bovine PDE4 using [3H]cAMP as substrate at 10 uM
Method in brief: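 Enzyme was PDE4 isolated from the media layer of bovine aorta, run in the two-step activity assay at 1 μM cAMP.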

[2] = tested on: Mus musculus; experiment: Antiinflammatory activity in A/J mouse assessed as inhibition of neutrophil accumulation in bronchoalveolar space at 100 umol/kg, po administered 1 hr prior to LPS-challenge measured after 18 hrs relative to vehicle-treated control; assay type: functional; details: Lung
[3] = Inhibition of bovine PDE4 using [3H]cAMP as substrate; design: species or system Bos taurus
[4] = tested on: Mus musculus; experiment: Antiinflammatory activity in A/J mouse lung assessed as inhibition of LPS-induced IL6 production at 100 umol/kg, po administered 1 hr prior to LPS-challenge measured after 18 hrs relative to vehicle-treated control; assay type: functional
[5] = tested on: PBMC; experiment: Antiinflammatory activity in human PBMC assessed as inhibition of LPS-induced TNFalpha production after 24 hrs by ELISA; assay type: functional, cell-based
[6] = tested on: Mus musculus; experiment: Antiinflammatory activity in A/J mouse assessed as inhibition of leukocyte accumulation in bronchoalveolar space at 100 umol/kg, po administered 1 hr prior to LPS-challenge measured after 18 hrs relative to vehicle-treated control; assay type: functional; details: Lung
[7] = tested on: Mus musculus; experiment: Antiinflammatory activity in A/J mouse assessed as inhibition of LPS-induced airway elastance provoked by methacholine at 100 umol/kg, po administered 1 hr prior to LPS-challenge measured after 18 hrs relative to vehicle-treated control; assay type: functional
[8] = tested on: Mus musculus; experiment: Antiinflammatory activity in A/J mouse assessed as inhibition of LPS-induced airway resistance provoked by methacholine at 100 umol/kg, po administered 1 hr prior to LPS-challenge measured after 18 hrs relative to vehicle-treated control; assay type: functional
[9] = tested on: Mus musculus; experiment: Antiinflammatory activity in A/J mouse lung assessed as inhibition of LPS-induced TNFalpha production at 100 umol/kg, po administered 1 hr prior to LPS-challenge measured after 18 hrs relative to vehicle-treated control; assay type: functional
[10] = molecular target: 3',5'-cyclic-AMP phosphodiesterase 4D (Homo sapiens, UniProt Q08499); experiment: Inhibition of human recombinant PDE4D
Chain of 3',5'-cyclic-AMP phosphodiesterase 4D (Q08499 whole entry): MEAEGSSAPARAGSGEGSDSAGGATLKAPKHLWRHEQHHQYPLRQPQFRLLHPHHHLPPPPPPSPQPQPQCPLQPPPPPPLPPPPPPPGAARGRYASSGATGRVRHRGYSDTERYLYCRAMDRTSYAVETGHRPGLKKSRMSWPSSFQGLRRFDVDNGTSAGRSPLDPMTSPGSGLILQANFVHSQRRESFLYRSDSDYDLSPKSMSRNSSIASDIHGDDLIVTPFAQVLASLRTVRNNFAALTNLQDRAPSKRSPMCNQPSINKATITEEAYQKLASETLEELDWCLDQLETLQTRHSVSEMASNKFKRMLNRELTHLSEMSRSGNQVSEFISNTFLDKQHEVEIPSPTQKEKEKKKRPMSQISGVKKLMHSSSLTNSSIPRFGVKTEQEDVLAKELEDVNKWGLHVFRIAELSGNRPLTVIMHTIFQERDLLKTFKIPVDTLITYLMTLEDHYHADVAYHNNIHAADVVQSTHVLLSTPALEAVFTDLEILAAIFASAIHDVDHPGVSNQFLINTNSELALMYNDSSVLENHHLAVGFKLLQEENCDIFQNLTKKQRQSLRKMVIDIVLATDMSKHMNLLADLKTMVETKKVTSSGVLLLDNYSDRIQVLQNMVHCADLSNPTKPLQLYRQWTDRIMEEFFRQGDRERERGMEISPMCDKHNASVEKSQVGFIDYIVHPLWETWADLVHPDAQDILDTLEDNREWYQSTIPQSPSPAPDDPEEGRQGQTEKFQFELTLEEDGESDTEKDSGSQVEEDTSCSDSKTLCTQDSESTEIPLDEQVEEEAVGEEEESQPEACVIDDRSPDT

[11] = molecular target: 3',5'-cyclic-AMP phosphodiesterase 4A (Homo sapiens, UniProt P27815); experiment: Inhibition of human recombinant PDE4A
Chain of 3',5'-cyclic-AMP phosphodiesterase 4A (P27815 whole entry): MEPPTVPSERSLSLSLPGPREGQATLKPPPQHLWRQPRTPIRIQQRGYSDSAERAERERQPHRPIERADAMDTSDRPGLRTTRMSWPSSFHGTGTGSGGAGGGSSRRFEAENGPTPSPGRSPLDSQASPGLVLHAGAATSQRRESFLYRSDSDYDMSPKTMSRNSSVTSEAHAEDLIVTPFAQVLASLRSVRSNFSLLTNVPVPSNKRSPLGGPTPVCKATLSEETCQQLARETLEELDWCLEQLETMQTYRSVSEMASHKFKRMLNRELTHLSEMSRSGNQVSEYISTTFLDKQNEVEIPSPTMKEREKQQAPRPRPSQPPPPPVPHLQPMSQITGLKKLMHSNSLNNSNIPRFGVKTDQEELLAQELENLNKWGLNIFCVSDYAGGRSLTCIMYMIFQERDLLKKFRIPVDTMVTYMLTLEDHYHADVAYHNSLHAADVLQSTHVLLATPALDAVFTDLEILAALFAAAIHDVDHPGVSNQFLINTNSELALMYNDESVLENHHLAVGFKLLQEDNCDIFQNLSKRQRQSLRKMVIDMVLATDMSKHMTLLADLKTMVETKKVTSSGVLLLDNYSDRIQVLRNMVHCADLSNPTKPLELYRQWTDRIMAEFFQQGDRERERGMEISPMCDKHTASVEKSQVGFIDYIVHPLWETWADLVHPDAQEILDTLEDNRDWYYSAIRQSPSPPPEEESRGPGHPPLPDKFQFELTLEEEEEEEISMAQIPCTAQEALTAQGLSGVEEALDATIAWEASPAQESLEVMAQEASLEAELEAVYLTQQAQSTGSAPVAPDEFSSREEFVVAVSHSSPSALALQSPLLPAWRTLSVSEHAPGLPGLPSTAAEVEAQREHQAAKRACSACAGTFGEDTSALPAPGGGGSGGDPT

[12] = molecular target: 3',5'-cyclic-AMP phosphodiesterase 4B (Homo sapiens, UniProt Q07343); experiment: Inhibition of human recombinant PDE4B
Chain of 3',5'-cyclic-AMP phosphodiesterase 4B (Q07343 whole entry): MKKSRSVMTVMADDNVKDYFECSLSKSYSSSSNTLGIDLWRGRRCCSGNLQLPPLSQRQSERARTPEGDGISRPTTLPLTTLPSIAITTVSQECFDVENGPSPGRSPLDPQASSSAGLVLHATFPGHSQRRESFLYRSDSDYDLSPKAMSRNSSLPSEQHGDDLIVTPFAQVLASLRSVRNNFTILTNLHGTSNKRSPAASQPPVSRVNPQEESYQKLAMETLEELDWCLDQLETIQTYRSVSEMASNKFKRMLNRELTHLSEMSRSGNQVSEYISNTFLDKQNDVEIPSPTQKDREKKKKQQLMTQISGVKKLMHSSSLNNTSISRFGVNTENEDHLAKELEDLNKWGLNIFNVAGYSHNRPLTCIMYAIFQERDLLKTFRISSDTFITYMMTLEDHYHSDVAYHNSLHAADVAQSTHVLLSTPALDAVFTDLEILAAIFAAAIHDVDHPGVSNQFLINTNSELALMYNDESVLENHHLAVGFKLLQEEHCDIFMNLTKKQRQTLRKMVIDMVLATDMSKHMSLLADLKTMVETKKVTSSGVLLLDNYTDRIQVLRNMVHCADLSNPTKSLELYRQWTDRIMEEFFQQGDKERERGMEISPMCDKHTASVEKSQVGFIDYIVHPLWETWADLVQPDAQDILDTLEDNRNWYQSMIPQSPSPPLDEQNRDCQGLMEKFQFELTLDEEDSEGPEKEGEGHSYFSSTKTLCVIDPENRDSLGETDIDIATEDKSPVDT

[13] = molecular target: 3',5'-cyclic-AMP phosphodiesterase 4C (Homo sapiens, UniProt Q08493); experiment: Inhibition of human recombinant PDE4C
Chain of 3',5'-cyclic-AMP phosphodiesterase 4C (Q08493 whole entry): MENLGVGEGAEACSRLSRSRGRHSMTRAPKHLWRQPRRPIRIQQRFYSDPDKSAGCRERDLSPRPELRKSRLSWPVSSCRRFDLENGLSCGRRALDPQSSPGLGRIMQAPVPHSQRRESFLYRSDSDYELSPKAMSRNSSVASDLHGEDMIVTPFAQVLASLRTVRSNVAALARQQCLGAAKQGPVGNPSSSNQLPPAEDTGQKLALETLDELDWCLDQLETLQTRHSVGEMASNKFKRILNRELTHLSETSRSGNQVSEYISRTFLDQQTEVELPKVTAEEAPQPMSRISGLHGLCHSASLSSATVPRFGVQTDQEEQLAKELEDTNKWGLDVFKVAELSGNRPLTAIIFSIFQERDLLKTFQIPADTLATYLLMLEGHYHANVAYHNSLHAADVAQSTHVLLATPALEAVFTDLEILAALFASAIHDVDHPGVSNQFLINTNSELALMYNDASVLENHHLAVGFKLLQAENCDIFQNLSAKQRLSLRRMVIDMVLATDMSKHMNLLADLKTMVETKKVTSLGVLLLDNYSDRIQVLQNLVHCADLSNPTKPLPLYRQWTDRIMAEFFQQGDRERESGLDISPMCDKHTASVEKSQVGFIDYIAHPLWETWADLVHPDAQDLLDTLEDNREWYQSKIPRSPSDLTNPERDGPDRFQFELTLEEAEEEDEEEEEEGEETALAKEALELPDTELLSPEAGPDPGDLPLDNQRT

[14] = tested on: Mus musculus; experiment: Antiinflammatory activity in A/J mouse assessed as inhibition of LPS-induced airway elastance provoked by methacholine at 3 mg/kg, po administered 1 hr prior to LPS-challenge measured after 18 hrs relative to vehicle-treated control; assay type: functional
[15] = tested on: Mus musculus; experiment: Antiinflammatory activity in A/J mouse assessed as inhibition of LPS-induced airway resistance provoked by methacholine at 3 mg/kg, po administered 1 hr prior to LPS-challenge measured after 18 hrs relative to vehicle-treated control; assay type: functional
[16] = tested on: Mus musculus; experiment: Antiinflammatory activity in A/J mouse assessed as inhibition of neutrophil accumulation in bronchoalveolar space at 3 mg/kg, po administered 1 hr prior to LPS-challenge measured after 18 hrs relative to vehicle-treated control; assay type: functional; details: Lung
[17] = tested on: PBMC; experiment: Antiinflammatory activity in human PBMC assessed as inhibition of LPS-induced TNFalpha production at 10 uM after 24 hrs by ELISA relative to control; assay type: functional
[18] = Inhibition of bovine PDE3 using [3H]cAMP as substrate; design: species or system Bos taurus
[19] = molecular target: T1, cGMP-dependent 3',5'-cyclic phosphodiesterase (Homo sapiens, UniProt O00408); experiment: Inhibition of human PDE2 using [3H]cAMP as substrate
T1 sequence (O00408 whole entry): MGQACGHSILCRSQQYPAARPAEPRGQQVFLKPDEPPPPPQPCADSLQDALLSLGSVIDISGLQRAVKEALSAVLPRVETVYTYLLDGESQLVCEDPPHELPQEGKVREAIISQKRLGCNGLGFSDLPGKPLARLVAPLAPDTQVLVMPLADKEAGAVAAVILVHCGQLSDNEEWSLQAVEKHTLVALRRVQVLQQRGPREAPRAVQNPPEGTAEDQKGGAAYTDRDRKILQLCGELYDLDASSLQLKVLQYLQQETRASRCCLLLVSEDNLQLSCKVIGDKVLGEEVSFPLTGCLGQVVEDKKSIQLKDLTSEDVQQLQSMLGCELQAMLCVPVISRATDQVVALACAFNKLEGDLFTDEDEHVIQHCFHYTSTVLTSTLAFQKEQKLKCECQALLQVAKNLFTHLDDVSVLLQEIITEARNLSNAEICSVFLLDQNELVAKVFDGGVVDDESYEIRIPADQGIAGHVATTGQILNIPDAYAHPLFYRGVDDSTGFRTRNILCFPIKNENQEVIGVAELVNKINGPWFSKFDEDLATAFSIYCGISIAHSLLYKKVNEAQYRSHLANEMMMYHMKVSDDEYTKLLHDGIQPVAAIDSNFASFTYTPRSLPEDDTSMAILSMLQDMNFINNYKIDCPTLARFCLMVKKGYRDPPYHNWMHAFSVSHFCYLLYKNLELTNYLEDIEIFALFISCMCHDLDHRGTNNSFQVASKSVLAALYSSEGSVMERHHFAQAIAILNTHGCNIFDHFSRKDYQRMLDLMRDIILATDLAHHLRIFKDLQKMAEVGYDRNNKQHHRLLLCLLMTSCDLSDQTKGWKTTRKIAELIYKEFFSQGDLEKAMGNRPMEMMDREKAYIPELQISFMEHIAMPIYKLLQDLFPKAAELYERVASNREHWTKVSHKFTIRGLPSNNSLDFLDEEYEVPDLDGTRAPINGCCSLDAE

[20] = Inhibition of PDE6 at 10 uM
[21] = species on record: Bos taurus; experiment: Inhibition of bovine PDE5 using […] as substrate at 10 uM
[22] = species on record: Bos taurus; experiment: Inhibition of bovine PDE1 using [3H]cAMP as substrate at 10 uM
[23] = species on record: Bos taurus; experiment: Inhibition of bovine PDE3 using [3H]cAMP as substrate at 10 uM
[24] = molecular target: T1, cGMP-dependent 3',5'-cyclic phosphodiesterase; experiment: Inhibition of human PDE2 using [3H]cAMP as substrate at 10 uM
[25] = Inhibition of bovine PDE5 using […] as substrate; design: species or system Bos taurus
[26] = tested on: Mus musculus; experiment: Proemetic activity in A/J mouse assessed as reversal of xylazine/katamine-induced anesthesia at 30 to 200 umol/kg, sc administered 30 mins prior xylazine/ketamine-administration; assay type: ADME, organism-based; details: in vivo, 0.5 h

| inhibition [1] | IC50 [3] | Compound | inhibition in vivo at 100 µmol/kg [2] | inhibition in vivo at 100 µmol/kg [4] | EC50 [5] | inhibition in vivo at 100 µmol/kg [6] | inhibition in vivo at 100 µmol/kg [7] | inhibition in vivo at 100 µmol/kg [8] | inhibition in vivo at 100 µmol/kg [9] | inhibition at 10 µM [17] | other results |
| --- | --- | --- | --- | --- | --- | --- | --- | --- | --- | --- | --- |
| 41.5% | – | COc1ccc(/C=N/NC(=O)c2c(C)nc3ccccn23)cc1OC | – | – | – | – | – | – | – | – | – |
| 98% | 0.19 µM | COc1ccc(/C=N/N(C)c2ncnc3ccccc23)cc1OC | 49% | 86% | 1.3 µM | 47% | 66% | 82% | 70% | – | – |
| 13.6% | – | COc1ccc(/C=N/NC(=O)c2ccc(O)cc2)cc1OC | – | – | – | – | – | – | – | – | – |
| – | – | Clc1ncnc2ccccc12 | – | – | – | – | – | – | – | – | IC50 [10]: 0.622 µM; IC50 [11]: 0.162 µM; IC50 [12]: 0.231 µM; IC50 [13]: 3.69 µM |
| – | – | COc1ccc([C@]2(C#N)CC[C@@H](C(=O)O)CC2)cc1OC1CCCC1 [CILOMILAST] | – | – | – | – | – | – | – | – | inhibition in vivo at 3 mg/kg [14]: 93%; inhibition in vivo at 3 mg/kg [15]: 93%; inhibition in vivo at 3 mg/kg [16]: 43% |
| 97.8% | 0.21 µM | COc1ccc(/C=N/N(C)C(=O)c2ccccc2OC)cc1OC | 53% | 99% | 1.59 µM | 52% | 59% | 61% | 100% | 80% | IC50 [18]: 6.2 µM; IC50 [19]: 16.8 µM; inhibition [20]: 11%; inhibition [21]: 13.9%; inhibition [22]: 11% |
| 96.3% | 0.11 µM | COc1ccc(/C=N/N(C)C(=O)c2ccc3c(c2)OCO3)cc1OC | 67% | 92% | 0.54 µM | 62% | 64% | 56% | 80% | 90% | inhibition [23]: 19.4%; inhibition [20]: 0.6%; inhibition [21]: 5.1%; inhibition [24]: 4%; inhibition [22]: 0% |
| 45.9% | – | COc1ccc(/C=N/N(C)C(=O)c2c(C)nc3ccccn23)cc1OC | – | – | – | – | – | – | – | – | – |
| 10.5% | – | COc1ccc(C(=O)N/N=C/c2ccc3c(c2)OCO3)cc1OC | – | – | – | – | – | – | – | – | – |
| 98.3% | 0.105 µM | COc1ccc(C(=O)N(C)/N=C/c2ccc(OC)c(OC)c2)cc1 | 68% | 45% | 1.45 µM | 81% | 62% | 61% | 51% | 84% | IC50 [25]: 0.15 µM; IC50 [18]: 6.7 µM; IC50 [10]: 0.074 µM; IC50 [11]: 0.159 µM; inhibition [20]: 35.2%; inhibition [24]: 35.5%; inhibition [22]: 25.1%; IC50 [12]: 0.053 µM; Activity [26]: Non-toxic; IC50 [13]: 0.505 µM |
| 6.4% | – | COc1ccc(C(=O)N/N=C/c2ccc(Cl)cc2)cc1OC | – | – | – | – | – | – | – | – | – |
| 97% | 0.15 µM | COc1ccc(/C=N/N(C)C(=O)c2ccc(Cl)cc2)cc1OC | 54% | 59% | 1.03 µM | 69% | 72% | 33% | 54% | 88% | IC50 [18]: 6.7 µM; inhibition [20]: 34%; inhibition [21]: 27.5%; inhibition [24]: 26.6%; inhibition [22]: 17.7% |
| 78.8% | 5.2 µM | COc1ccc(C2=NNC(=O)c3ccccc3C2)cc1OC | – | – | – | – | – | – | – | 14% | – |
| 76.5% | 7.3 µM | COc1ccc(C2=NN(C)C(=O)c3ccccc3C2)cc1OC | – | – | – | – | – | – | – | 20% | – |
| 22.8% | – | COc1ccc(C(=O)N(C)/N=C/c2ccccc2)cc1OC | – | – | – | – | – | – | – | – | – |
| 9.7% | – | COc1ccc(C(=O)N/N=C/c2ccc(OC)c(OC)c2)cc1 | – | – | – | – | – | – | – | – | – |
